# Results from ChEMBL document CHEMBL1144038, “Fluorinated methylenecyclopropane analogues of nucleosides. Synthesis and antiviral activity of (Z)- and (E)-9-{[(2-fluoromethyl-2-hydroxymethyl)-cyclopropylidene]methyl}adenine and -guanine” (Bioorg Med Chem, 2008).
# pEC50: −log10 of the molar value. Active and inactive are the calls of the source. The rule behind the calls is not given here.
# Columns and labels:
# [1] = Selectivity index, ratio of CC50 for human akata cells to EC50 for Epstein-Barr virus; type: functional
# [2] = Cytotoxicity against human akata cells by DNA hybridization assay; type: cell-based
# How it was run: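 Latently infected Akata cells grown in RPMI 1640 with 10% fetal bovine serum, L-glutamine, penicillin and gentamicin at 37 °C in humidified 5% CO2.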
# Human betaherpesvirus 5 [3] = assay: Antiviral activity against Human cytomegalovirus Towne infected in HFF cells by plaque reduction assay; type: functional, organism-based; settings: Human betaherpesvirus 5, Towne
# [4] = Cytotoxicity against HFF cells; type: cell-based; settings: human
# Human gammaherpesvirus 4 [5] = assay: Antiviral activity against Epstein-Barr virus infected in human akata cells; type: functional, organism-based; settings: human gammaherpesvirus 4, Akata
# How it was run: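 Akata cells kept in RPMI 1640 with 10% fetal bovine serum, L-glutamine, penicillin and gentamicin at 37 °C, 5% CO2. Lytic infection induced in latently infected cells with F(ab')2 goat anti-human IgG. Total DNA purified; EBV genome copies quantified by real-time TaqMan PCR (900 nM primers, 200 nM probe).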
# [6] = Cytotoxicity against human Daudi cells by DNA hybridization assay; type: cell-based
# [7] = Selectivity index, ratio of CC50 for human Daudi cells to EC50 for Epstein-Barr virus; type: functional
# Human gammaherpesvirus 4 [8] = assay: Antiviral activity against Epstein-Barr virus infected in human daudi cells by DNA hybridization assay; type: functional, organism-based; settings: human gammaherpesvirus 4, Daudi
# Human gammaherpesvirus 4 [9] = assay: Antiviral activity against Epstein-Barr virus infected in human daudi cells by viral capsid immunofluorescence ELISA; type: functional, organism-based; settings: human gammaherpesvirus 4, Daudi
# Hepatitis C virus = assay: Antiviral activity against Hepatitis C virus infected in human Huh7 AVA5 cells by replicon assay; type: functional, organism-based, Hepacivirus hominis; settings: Huh-7
# How it was run: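 HCV subgenomic CON1 genotype 1b replicon line AVA5 (Huh7), sub-confluent cultures. Compound added daily in fresh medium for 3 days. Assessed 24 h after last dose: intracellular HCV RNA by blot hybridization for EC50; cytotoxicity (CC50) by neutral red dye uptake.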
# Human betaherpesvirus 5 [10] = assay: Antiviral activity against Human cytomegalovirus AD169 infected in HFF cells by plaque reduction assay; type: functional, organism-based
# [11] = Cytotoxicity against human Huh7 AVA5 cells; type: cell-based, Huh-7
# How it was run: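 AVA5 replicon cells (Huh7 carrying subgenomic CON1 HCV, genotype 1b) kept as sub-confluent cultures. Compound given daily in fresh medium for 3 days. Viability was read by neutral red dye uptake 24 h after the last dose.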
# Human gammaherpesvirus 4 [12] = assay: Antiviral activity against Epstein-Barr virus infected in human H1 cells by DNA hybridization assay; type: functional, organism-based; settings: human gammaherpesvirus 4, H1
Structure (SMILES),CC50 [2],pEC50 (Human gammaherpesvirus 4 [5]),CC50 [6],Selectivity index [7],pEC50 (Human gammaherpesvirus 4 [8]),other results
Nc1nc2c(ncn2/C=C2/CC2(CO)CO)c(=O)[nH]1 [FILOCICLOVIR],> 100 µM,,,,,Selectivity index [1]: > 40
Nc1nc2c(ncn2COC(CO)CO)c(=O)[nH]1 [GANCICLOVIR],,,,,,pEC50 (Human betaherpesvirus 5 [3]): 5.60; CC50 [4]: > 100 µM
Nc1nc2c(ncn2/C=C2\CC2(CO)CF)c(=O)[nH]1 (stereo not drawn),64.1 µM,5.49,,,,
Nc1ncnc2c1ncn2/C=C1/CC1(F)CO (stereo not drawn),,,> 213 µM,>31.3,5.17,
Nc1nc2c(ncn2/C=C2/CC2(F)CO)c(=O)[nH]1 (stereo not drawn),,,> 199 µM,>24.9,5.10,
Nc1nc2c(ncn2/C=C2\CC2(F)CO)c(=O)[nH]1 (stereo not drawn),,,> 199 µM,>6.8,4.54,pEC50 (Human gammaherpesvirus 4 [9]): > 6.49
Nc1nc2c(ncn2/C=C2/CC2(CO)CF)c(=O)[nH]1 (stereo not drawn),59.7 µM,5.12,,,,
Nc1ncnc2c1ncn2/C=C1/CC1(CO)CF (stereo not drawn),55.7 µM,6.30,,,,pEC50 (Hepatitis C virus): 5.19; pEC50 (Human betaherpesvirus 5 [3]): 4.34; Activity (Human betaherpesvirus 5 [10]): inactive; CC50 [4]: > 100 µM; CC50 [11]: 11 µM
Nc1nc2c(ncn2COCCO)c(=O)[nH]1 [ACYCLOVIR],,5.77,,,,
Nc1ncnc2c1ncn2/C=C1\CC1(F)CO (stereo not drawn),,,> 209 µM,>1.25,3.78,pEC50 (Human gammaherpesvirus 4 [9]): 5.64; pEC50 (Human gammaherpesvirus 4 [12]): 5.44
Nc1ncnc2c1ncn2/C=C1\CC1(CO)CF (stereo not drawn),53.6 µM,5.47,,,,
